Measurements as given in ChEMBL document CHEMBL1124569, “5-HT1A-receptor antagonism: N-alkyl derivatives of (R)-(-)-8,11-dimethoxynoraporphine” (J Med Chem, 1989).
Calls of active or inactive are those of the source. The rule behind the calls is not given here.

Key:
D(2) dopamine receptor = D(2) dopamine receptor (Rattus norvegicus, UniProt P61169); experiment: Binding affinity of compound against Dopamine receptor D2 binding site using radioligand [3H]spiperone
Felis catus [1] = experiment: Minimum effective dose administered intravenously for decrease in heart rate in cat; type: functional; settings: iv, read-out: MED
How it was run: (§1)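 Cats anesthetized with pentobarbital sodium (30 mg/kg ip), intubated and ventilated, with bilateral vagotomy and atropine sulfate 200 μg/kg. Compound given iv via femoral vein, doses up to 1 mg/kg. Femoral arterial pressure and heart rate were recorded continuously. The right postganglionic cardioaccelerator nerve was stimulated at 2 Hz, 5 ms, 20 V.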

[2] = biological target: T1, 5-hydroxytryptamine receptor 1A (Rattus norvegicus, UniProt P19327); experiment: Binding affinity of compound against 5-hydroxytryptamine 1A receptor binding site using radioligand [3H]8-OH-DPAT
T1 sequence (P19327 whole entry): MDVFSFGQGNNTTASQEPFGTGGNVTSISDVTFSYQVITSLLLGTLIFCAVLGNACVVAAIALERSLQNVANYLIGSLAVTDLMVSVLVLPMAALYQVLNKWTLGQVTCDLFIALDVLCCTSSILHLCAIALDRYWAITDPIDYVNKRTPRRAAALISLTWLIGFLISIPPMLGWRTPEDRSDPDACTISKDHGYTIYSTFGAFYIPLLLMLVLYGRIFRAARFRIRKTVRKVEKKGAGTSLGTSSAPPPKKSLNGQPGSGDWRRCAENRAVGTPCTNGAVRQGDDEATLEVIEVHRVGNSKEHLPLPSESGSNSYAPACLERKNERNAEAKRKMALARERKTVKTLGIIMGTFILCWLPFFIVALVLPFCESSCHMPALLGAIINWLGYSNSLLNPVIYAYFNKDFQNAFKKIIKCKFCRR

Felis catus [3] = experiment: Minimum effective dose administered intravenously for decrease in arterial pressure in cat heart; type: functional; settings: Artery, iv, read-out: MED; how it was run: as §1
Rattus norvegicus [4] = organism: Rattus norvegicus; experiment: Ability of compound to induce behavioral changes in rat; type: functional; settings: read-out: MED
How it was run: (§2)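 Rats dosed subcutaneously and observed for locomotor activity and serotonin syndrome signs (flat body posture, forepaw extension and padding, abducted hindlimbs, forebody tremor). Antagonism was tested by giving the compound 15 min before subcutaneous 8-OH-DPAT.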

Rattus norvegicus [5] = organism: Rattus norvegicus; experiment: Ability of compound to induce behavioral changes in rat; Not active; type: functional, organism-based; how it was run: as §2

Sequence of D(2) dopamine receptor (P61169 whole entry): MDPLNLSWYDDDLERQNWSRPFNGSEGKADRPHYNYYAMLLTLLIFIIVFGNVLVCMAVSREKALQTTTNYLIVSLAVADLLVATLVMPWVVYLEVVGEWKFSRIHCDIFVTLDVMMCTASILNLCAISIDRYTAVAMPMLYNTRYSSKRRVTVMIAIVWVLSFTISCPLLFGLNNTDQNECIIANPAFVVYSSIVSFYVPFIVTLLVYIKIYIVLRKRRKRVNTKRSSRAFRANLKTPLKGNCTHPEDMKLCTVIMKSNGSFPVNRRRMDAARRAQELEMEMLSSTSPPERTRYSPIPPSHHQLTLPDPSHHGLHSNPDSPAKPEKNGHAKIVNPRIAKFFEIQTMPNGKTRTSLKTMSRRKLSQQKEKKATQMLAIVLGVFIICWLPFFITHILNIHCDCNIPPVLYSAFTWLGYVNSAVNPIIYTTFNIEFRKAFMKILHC

Row | Compound | Ki (D(2) dopamine receptor) [nM] | minimal effective dose (Felis catus [1]) [mg/kg] | Ki [2] [nM] | minimal effective dose (Felis catus [3]) [mg/kg] | minimal effective dose (Rattus norvegicus [4]) [mg/kg] | MED (Rattus norvegicus [5])
1 | COc1ccc(OC)c2c1C[C@@H]1c3c(cccc3-2)CCN1C | 210 | > 1 | 8.6 | > 1 | 5 | 
2 | CCCN1CCc2cccc3c2[C@H]1Cc1c(OC)ccc(OC)c1-3 | 770 | > 1 | 240 | > 1 |  | inactive
3 | CN1CCc2cccc3c2[C@H]1Cc1ccc(O)c(O)c1-3 [APOMORPHINE] |  | 0.01 |  | 0.01 | 1 | 
4 | O=C(CCCN1CCC2(CC1)C(=O)NCN2c1ccccc1)c1ccc(F)cc1 [SPIPERONE] |  |  | 30 |  |  | 
5 | CCCN(CCC)C1CCc2cccc(O)c2C1 (stereo not drawn) [8-OH-DPAT] | 3500 | 0.01 |  | 0.01 | 0.5 | 
